Tests used:
Vero = test: Cytotoxicity against African green monkey Vero cells after 48 hrs by MTT assay; type: cell-based; conditions: Chlorocebus sabaeus
Method in brief: (§1)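 MTT viability screen for cytotoxicity across the breast cancer and normal kidney epithelial lines; IC50 reported in µM.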

HEK293 = test: Cytotoxicity against human HEK293 cells after 48 hrs by MTT assay; type: cell-based; conditions: HEK293, 48 h; method in brief: as §1
MCF7 = test: Cytotoxicity against human MCF7 cells after 48 hrs by MTT assay; type: functional, cell-based; conditions: MCF7, 48 h; method in brief: as §1
MDA-MB-231 = test: Cytotoxicity against human MDA-MB-231 cells after 48 hrs by MTT assay; type: functional, cell-based; conditions: MDA-MB-231, 48 h; method in brief: as §1

Row | Compound | IC50 (Vero) [µM] | IC50 (HEK293) [µM] | IC50 (MCF7) [µM] | IC50 (MDA-MB-231) [µM]
1 | CC/C(=C(\c1ccc(O)cc1)c1ccc(OCCN(C)C)cc1)c1ccccc1 | > 50 | > 50 | 13.6 | –
2 | CN(C)CCOc1ccc(C(=O)C2[C@H](c3ccccc3)[C@@H](c3ccccc3)NC23C(=O)Nc2ccc([N+](=O)[O-])cc23)cc1 (stereo not given in full) | 28.8 | 24.2 | 17.2 | 17.8
3 | O=C(c1ccc(OCCN2CCOCC2)cc1)C1[C@H](c2ccccc2)[C@@H](c2ccccc2)NC12C(=O)Nc1ccc([N+](=O)[O-])cc12 (stereo not given in full) | > 50 | 45.4 | 24.7 | > 50
4 | O=C(c1ccc(OCCN2CCOCC2)cc1)C1[C@H](c2ccccc2)[C@@H](c2ccccc2)NC12C(=O)Nc1ccccc12 (stereo not given in full) | > 50 | > 50 | > 50 | > 50
5 | COc1ccc([C@H]2C(C(=O)c3ccccc3)C3(N[C@@H]2c2ccccc2)C(=O)Nc2ccccc23)cc1 (stereo not given in full) | 43.5 | > 50 | 20.6 | 30.5
6 | CC(CN(C)C)Oc1ccc(C(=O)C2[C@H](c3ccccc3)[C@@H](c3ccccc3)NC23C(=O)Nc2ccccc23)cc1 (stereo not given in full) | > 50 | > 50 | 20.5 | > 50
7 | O=C(c1ccc(OCCN2CCCCC2)cc1)C1[C@H](c2ccccc2)[C@@H](c2ccccc2)NC12C(=O)Nc1ccc([N+](=O)[O-])cc12 (stereo not given in full) | 22.4 | 18.8 | 15.2 | 13.5
8 | O=C(c1ccc([N+](=O)[O-])cc1)C1[C@H](c2ccccc2)[C@@H](c2ccccc2)NC12C(=O)Nc1ccccc12 (stereo not given in full) | > 50 | 21.4 | 15.5 | 29.5
9 | O=C(c1ccc(OCCN2CCCC2)cc1)C1[C@H](c2ccccc2)[C@@H](c2ccccc2)NC12C(=O)Nc1ccccc12 (stereo not given in full) | 19.4 | 25.3 | 23 | 16.8

Reference: ChEMBL document CHEMBL3399923, “Design and synthesis of new bioisosteres of spirooxindoles (MI-63/219) as anti-breast cancer agents” (Bioorg Med Chem, 2015)
